Assay results taken from paper PMC10693930 (Biochemistry, 2023).
Numbering of substitutions follows the chain as printed. Names and notes keep the numbering of the source.

What was measured:
WT SaPC [1] = biological target: T1, WT SaPC (Staphylococcus aureus, UniProt A0A0H3JRU9); experiment: Pyruvate carboxylation inhibition assay with CT domain inhibitors; type: biochemical; conditions: SaPC; CT domain inhibitors
In short: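 WT SaPC (5 μg/mL) was pre-incubated with inhibitor and acetyl-CoA, and the reaction was started with 10× substrate mix (final 25 mM NaHCO3, 2.5 mM ATP, 12 mM pyruvate). MDH-coupled (10 U/mL MDH, 0.12 mM NADH); change in A340 monitored. Inhibitor 0–1 mM or 0–50 mM by compound. MDH-only controls. Triplicate; SD of three trials.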

E418A SaPC [2] = biological target: T2, E418A SaPC (Staphylococcus aureus, UniProt A0A0H3JRU9, E418A); experiment: Pyruvate carboxylation inhibition assay with CT domain inhibitors; type: biochemical; conditions: for change of inhibition in the presence of acetyl-CoA: 500 μM acetyl-CoA
WT SaPC [3] = biological target: T1, WT SaPC; experiment: Pyruvate carboxylation assay; type: biochemical; conditions: for increase of apparent Ka in the presence of L-aspartate: 20 mM L-aspartate vs none; for ratio (Ka CoA / Ka acetyl-CoA): discrimination of acetyl-CoA over CoA
K46A SaPC [4] = biological target: T3, K46A SaPC (Staphylococcus aureus, UniProt A0A0H3JRU9, K46A); experiment: Pyruvate carboxylation assay; type: biochemical; conditions: K46A SaPC; for ratio (Ka CoA / Ka acetyl-CoA): discrimination of acetyl-CoA over CoA
E418A SaPC [5] = biological target: T2, E418A SaPC; experiment: Pyruvate carboxylation assay; type: biochemical
R21A SaPC [6] = biological target: T4, R21A SaPC (Staphylococcus aureus, UniProt A0A0H3JRU9, R21A); experiment: Pyruvate carboxylation assay; type: biochemical; conditions: R21A SaPC; for ratio (Ka CoA / Ka acetyl-CoA): discrimination of acetyl-CoA over CoA
K411A SaPC = K411A SaPC (Staphylococcus aureus, UniProt A0A0H3JRU9, K411A); experiment: Pyruvate carboxylation assay; type: biochemical; conditions: K411A SaPC
WT SaPC [7] = biological target: T1, WT SaPC; experiment: ADP phosphorylation assay; type: biochemical
K46A SaPC [8] = biological target: T3, K46A SaPC; experiment: ADP phosphorylation assay; type: biochemical; conditions: up to 1 mM acetyl-CoA
E418A SaPC [9] = biological target: T2, E418A SaPC; experiment: ADP phosphorylation assay; type: biochemical; conditions: up to 1 mM acetyl-CoA
R21A SaPC [10] = biological target: T4, R21A SaPC; experiment: ADP phosphorylation assay; type: biochemical; conditions: up to 1 mM acetyl-CoA
SaPC = conditions: cited from earlier work
PC = conditions: cited from earlier work
[11] = biological target: ΔBCΔBCCP SaPC (Staphylococcus aureus (strain Mu50 / ATCC 700699)); experiment: SEC
SEC = biological target: the molecule itself; experiment: SEC
[12] = Acyl-CoA alone, Table 1, fit to Equation 1 (3′5′ diphosphoadenosine: Equation 2)
[13] = Acyl-CoA + 20 mM L-aspartate, Table 1
[14] = up to 100 mM, nonspecific inhibition above 100 mM

O=C(O)C(O)=Cc1ccc2ccccc2n1 [2-hydroxy-3-(quinoline-2-yl)propenoic acid]
change of potency in the presence of acetyl-CoA (WT SaPC [1]): significantly reduced potency | inhibition of pyruvate carboxylation (E418A SaPC [2]): inhibited | change of inhibition in the presence of acetyl-CoA (E418A SaPC [2]): unchanged

Nc1ncnc2c1ncn2[C@@H]1O[C@H](COP(=O)(O)O)[C@@H](OP(=O)(O)O)[C@H]1O [3′5′ diphosphoadenosine, 3’5’-diphosphoadenosine]
h (Hill coefficient) (WT SaPC [3]; Acyl-CoA alone, Table 1): 1.6 ± 0.7 | Ka (apparent activation constant) (WT SaPC [3]; [12]): 5900 ± 3100 µM | concentration range in which SaPC is activated (WT SaPC [3]; WT SaPC (Figure S2)): up to 7 mM | concentration at which inhibitory (WT SaPC [3]; WT SaPC (Figure S2), attributed to competition with ATP in BC domain): greater than 7 mM | estimated apparent Ka (WT SaPC [3]; WT SaPC, fit to Equation 2, Ki fixed at 5 mM): ~ 5.9 mM

CC(=O)SCCNC(=O)CCNC(=O)[C@H](O)C(C)(C)COP(=O)(O)OP(=O)(O)OC[C@H]1O[C@@H](n2cnc3c(N)ncnc32)[C@H](O)[C@@H]1OP(=O)(O)O [Acetyl-CoA]
Ka (apparent activation constant) (WT SaPC [3]; [13]): 4.1 ± 0.3 µM | h (Hill coefficient) (WT SaPC [3]; [13]): 3.3 ± 0.6 | h (Hill coefficient) (WT SaPC [3]; Acyl-CoA alone, Table 1): 1.5 ± 0.1 | Ka (apparent activation constant) (WT SaPC [3]; [12]): 1.5 ± 0.1 µM | increase of apparent Ka in the presence of L-aspartate (WT SaPC [3]; WT SaPC): ~ 4 fold | Ka (apparent activation constant) (WT SaPC [3]; WT SaPC, Table 2 series): 1.5 ± 0.1 µM | ratio (Ka CoA / Ka acetyl-CoA) (WT SaPC [3]; WT SaPC): 33 | ratio (Ka CoA / Ka acetyl-CoA) (WT SaPC [3]; WT SaPC, listed as acetyl-CoA): ~ 30 | Ka (apparent activation constant) (K46A SaPC [4]): 340 ± 30 µM | ratio (Ka CoA / Ka acetyl-CoA) (K46A SaPC [4]): 4 | ratio (Ka CoA / Ka acetyl-CoA) (K46A SaPC [4]; listed as acetyl-CoA): 4 – 5 | activation of pyruvate carboxylation (E418A SaPC [5]; up to 4 mM acetyl-CoA and 30 mM CoA): unresponsive to activation | Ka (apparent activation constant) (R21A SaPC [6]): 340 ± 50 µM | ratio (Ka CoA / Ka acetyl-CoA) (R21A SaPC [6]): 5 | ratio (Ka CoA / Ka acetyl-CoA) (R21A SaPC [6]; listed as acetyl-CoA): 4 – 5 | Ka (apparent activation constant) (K411A SaPC): 5.8 ± 0.2 µM | ratio (Ka CoA / Ka acetyl-CoA) (K411A SaPC; discrimination of acetyl-CoA over CoA): 17 | Ka (apparent activation constant) (WT SaPC [7]; WT SaPC, ADP phosphorylation by carbamoyl phosphate): 15 ± 6 µM | concentration giving slight inhibition of ADP phosphorylation (WT SaPC [7]; in all cases, including WT (Figure S4)): greater than 4 mM | activation of ADP phosphorylation (K46A SaPC [8]): unable to be activated | activation of ADP phosphorylation (E418A SaPC [9]): unable to be activated | activation of ADP phosphorylation (R21A SaPC [10]): unable to be activated | greater affinity than CoA (SaPC): ~ 100 fold | increase of binding affinity by the acetyl moiety (SaPC): ~ 80 fold | increase of kcat in the presence of activator (SaPC): 5-10 fold | increase of kcat in the presence of activator (PC; depends on the organism): up to 35 fold

CC(=O)NCCNC(=O)CCNC(=O)[C@H](O)C(C)(C)COP(=O)(O)OP(=O)(O)OC[C@H]1O[C@@H](n2cnc3c(N)ncnc32)[C@H](O)[C@@H]1OP(=O)(O)O [Acetyl-aza(dethia)-CoA, acetyl-aza(dethia)-CoA]
h (Hill coefficient) (WT SaPC [3]; Acyl-CoA alone, Table 1): 1.3 ± 0.4 | Ka (apparent activation constant) (WT SaPC [3]; [12]): 2500 ± 1000 µM

CC(=O)CCCNC(=O)CCNC(=O)[C@H](O)C(C)(C)COP(=O)(O)OP(=O)(O)OC[C@H]1O[C@@H](n2cnc3c(N)ncnc32)[C@H](O)[C@@H]1OP(=O)(O)O [Acetyl-carba(dethia)-CoA, acetyl-carba(dethia)-CoA]
Ka (apparent activation constant) (WT SaPC [3]; [13]): 190 ± 10 µM | h (Hill coefficient) (WT SaPC [3]; [13]): 3.1 ± 0.6 | h (Hill coefficient) (WT SaPC [3]; Acyl-CoA alone, Table 1): 1.5 ± 0.2 | Ka (apparent activation constant) (WT SaPC [3]; [12]): 53 ± 4 µM | increase of apparent Ka in the presence of L-aspartate (WT SaPC [3]; WT SaPC): ~ 4 fold

CC(=O)OCCNC(=O)CCNC(=O)[C@H](O)C(C)(C)COP(=O)(O)OP(=O)(O)OC[C@H]1O[C@@H](n2cnc3c(N)ncnc32)[C@H](O)[C@@H]1OP(=O)(O)O [Acetyl-oxa(dethia)-CoA, acetyl-oxa(dethia)-CoA]
Ka (apparent activation constant) (WT SaPC [3]; [13]): 270 ± 20 µM | h (Hill coefficient) (WT SaPC [3]; [13]): 3.3 ± 0.7 | h (Hill coefficient) (WT SaPC [3]; Acyl-CoA alone, Table 1): 1.5 ± 0.3 | Ka (apparent activation constant) (WT SaPC [3]; [12]): 73 ± 11 µM | increase of apparent Ka in the presence of L-aspartate (WT SaPC [3]; WT SaPC): ~ 4 fold

N[C@@H](CC(=O)O)C(=O)O [L-aspartate]
inhibition of pyruvate carboxylation (K46A SaPC [4]; [14]): not inhibited | inhibition of pyruvate carboxylation (E418A SaPC [5]; [14]): not inhibited | inhibition of pyruvate carboxylation (R21A SaPC [6]; [14]): not inhibited | decrease of kcat in the presence of inhibitor (SaPC): 2-5 fold

N[C@@H](CCC(=O)O)C(=O)O [L-glutamate]
concentration at which pyruvate carboxylation is inhibited (WT SaPC [3]; WT SaPC, nonspecific effect (Figure S5)): exceeding 100 mM

CC(=O)SCCNC(=O)CCNC(=O)[C@H](O)C(C)(C)CO [acetylpantetheine]
binding and activation of PC (PC; lacks the nucleotidyl portion): binds to but does not activate PC

O=C(O)C(=O)Cc1ccccc1 [phenylpyruvate]
change of potency in the presence of acetyl-CoA (WT SaPC [1]): significantly reduced potency | inhibition of pyruvate carboxylation (E418A SaPC [2]): inhibited | change of inhibition in the presence of acetyl-CoA (E418A SaPC [2]): unchanged

ΔBCΔBCCP SaPC (domain or fragment)
stoichiometry N [11]: 2

B1: Staphylococcus aureus pyruvate carboxylase, wild type (enzyme)
chain: MKQIKKLLVANRGEIAIRIFRAAAELDISTVAIYSNEDKSSLHRYKADESYLVGSDLGPAESYLNIERIIDVAKQANVDAIHPGYGFLSENEQFARRCAEEGIKFIGPHLEHLDMFGDKVKARTTAIKADLPVIPGTDGPIKSYELAKEFAEEAGFPLMIKATSGGGGKGMRIVREESELEDAFHRAKSEAEKSFGNSEVYIERYIDNPKHIEVQVIGDEHGNIVHLFERDCSVQRRHQKVVEVAPSVGLSPTLRQRICDAAIQLMENIKYVNAGTVEFLVSGDEFFFIEVNPRVQVEHTITEMVTGIDIVKTQILVAAGADLFGEEINMPQQKDITTLGYAIQCRITTEDPLNDFMPDTGTIIAYRSSGGFGVRLDAGDGFQGAEISPYYDSLLVKLSTHAISFKQAEEKMVRSLREMRIRGVKTNIPFLINVMKNKKFTSGDYTTKFIEETPELFDIQPSLDRGTKTLEYIGNVTINGFPNVEKRPKPDYELASIPTVSSSKIASFSGTKQLLDEVGPKGVAEWVKKQDDVLLTDTTFRDAHQSLLATRVRTKDMINIASKTADVFKDGFSLEMWGGATFDVAYNFLKENPWERLERLRKAIPNVLFQMLLRASNAVGYKNYPDNVIHKFVQESAKAGIDVFRIFDSLNWVDQMKVANEAVQEAGKISEGTICYTGDILNPERSNIYTLEYYVKLAKELEREGFHILAIKDMAGLLKPKAAYELIGELKSAVDLPIHLHTHDTSGNGLLTYKQAIDAGVDIIDTAVASMSGLTSQPSANSLYYALNGFPRHLRTDIEGMESLSHYWSTVRTYYSDFESDIKSPNTEIYQHEMPGGQYSNLSQQAKSLGLGERFDEVKDMYRRVNFLFGDIVKVTPSSKVVGDMALYMVQNDLDEQSVITDGYKLDFPESVVSFFKGEIGQPVNGFNKDLQAVILKGQEALTARPGEYLEPVDFEKVRELLEEEQQGPVTEQDIISYVLYPKVYEQYIQTRNQYGNLSLLDTPTFFFGMRNGETVEIEIDKGKRLIIKLETISEPDENGNRTIYYAMNGQARRIYIKDENVHTNANVKPKADKSNPSHIGAQMPGSVTEVKVSVGETVKANQPLLITEAMKMETTIQAPFDGVIKQVTVNNGDTIATGDLLIEIEKATD
modifications: biotin, covalently tethered to the BCCP domain (co-expressed with BirA to ensure complete biotinylation; residue not stated)
stoichiometry N (SEC): 4

B2: K46A SaPC (enzyme)
chain: B1 chain with K46A
modifications: biotin, covalently tethered to the BCCP domain (co-expressed with BirA to ensure complete biotinylation; residue not stated)
stoichiometry N (SEC): 4

B3: R21A SaPC (enzyme)
chain: B1 chain with R21A
modifications: biotin, covalently tethered to the BCCP domain (co-expressed with BirA to ensure complete biotinylation; residue not stated)
stoichiometry N (SEC): 4

B4: E418A SaPC (enzyme)
chain: B1 chain with E418A
modifications: biotin, covalently tethered to the BCCP domain (co-expressed with BirA to ensure complete biotinylation; residue not stated)
stoichiometry N (SEC): 4
